# The M2OR odorant receptor database
# Positions count from the first letter of the chain named.
# Assays:
# Settings in all cases: stereoisomer not certain
# OR2AE1 (Homo sapiens) = target: T1, OR2AE1 (Homo sapiens) (UniProt Q8NHA4)
# T1 sequence (whole entry): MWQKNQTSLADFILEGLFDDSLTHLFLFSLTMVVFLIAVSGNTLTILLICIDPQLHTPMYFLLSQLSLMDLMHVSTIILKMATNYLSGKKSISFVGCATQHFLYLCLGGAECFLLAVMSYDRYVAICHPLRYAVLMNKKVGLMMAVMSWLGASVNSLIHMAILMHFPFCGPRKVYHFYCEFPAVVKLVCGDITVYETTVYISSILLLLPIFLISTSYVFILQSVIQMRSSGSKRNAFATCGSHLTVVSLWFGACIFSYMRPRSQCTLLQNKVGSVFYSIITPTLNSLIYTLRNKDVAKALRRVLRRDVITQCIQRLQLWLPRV
# Procedure, shortened: (§1)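 Transient luciferase assays in mammalian cell lines were common, though methods varied by source. The values come from published papers and their supplementary material, with extra details from the original authors when needed. Responsive refers to a measured signal the original authors judged statistically different from baseline, and non-responsive (inactive) to the remainder.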
# OR2AG1 (Homo sapiens) = target: T2, OR2AG1 (Homo sapiens) (UniProt Q9H205)
# T2 sequence (whole entry): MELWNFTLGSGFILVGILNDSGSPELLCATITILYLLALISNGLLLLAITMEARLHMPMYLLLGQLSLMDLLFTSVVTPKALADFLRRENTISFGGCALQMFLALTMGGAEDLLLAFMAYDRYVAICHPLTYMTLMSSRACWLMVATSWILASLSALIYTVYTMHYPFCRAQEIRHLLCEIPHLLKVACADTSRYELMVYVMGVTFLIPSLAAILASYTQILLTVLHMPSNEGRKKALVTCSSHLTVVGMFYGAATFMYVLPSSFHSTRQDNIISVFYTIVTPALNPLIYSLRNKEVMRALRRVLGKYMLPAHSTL
# Procedure, shortened: as §1
# OR2AG2 (Homo sapiens) = target: T3, OR2AG2 (Homo sapiens) (UniProt A6NM03)
# T3 sequence (whole entry): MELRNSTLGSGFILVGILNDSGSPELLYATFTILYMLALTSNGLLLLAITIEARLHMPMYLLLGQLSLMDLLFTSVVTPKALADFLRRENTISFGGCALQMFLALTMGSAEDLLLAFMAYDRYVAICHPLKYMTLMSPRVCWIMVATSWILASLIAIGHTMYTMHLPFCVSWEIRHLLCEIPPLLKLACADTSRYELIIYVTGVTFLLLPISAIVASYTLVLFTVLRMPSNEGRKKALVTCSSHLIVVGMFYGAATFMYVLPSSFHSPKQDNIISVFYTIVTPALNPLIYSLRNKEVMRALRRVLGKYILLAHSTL
# Procedure, shortened: as §1
# OR2AJ1 (Homo sapiens) = target: T4, OR2AJ1 (Homo sapiens) (UniProt Q8NGZ0)
# T4 sequence (whole entry): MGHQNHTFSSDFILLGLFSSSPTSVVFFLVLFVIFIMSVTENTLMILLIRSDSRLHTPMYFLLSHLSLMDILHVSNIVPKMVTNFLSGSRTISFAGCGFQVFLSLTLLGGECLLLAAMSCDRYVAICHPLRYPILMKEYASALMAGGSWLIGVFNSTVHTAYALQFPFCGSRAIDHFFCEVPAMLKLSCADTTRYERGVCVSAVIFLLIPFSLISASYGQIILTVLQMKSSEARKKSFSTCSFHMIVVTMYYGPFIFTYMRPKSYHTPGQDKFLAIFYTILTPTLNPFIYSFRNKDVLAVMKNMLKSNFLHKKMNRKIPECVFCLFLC
# Procedure, shortened: as §1
# OR2AK2 (Homo sapiens) = target: T5, OR2AK2 (Homo sapiens) (UniProt Q8NG84)
# T5 sequence (whole entry): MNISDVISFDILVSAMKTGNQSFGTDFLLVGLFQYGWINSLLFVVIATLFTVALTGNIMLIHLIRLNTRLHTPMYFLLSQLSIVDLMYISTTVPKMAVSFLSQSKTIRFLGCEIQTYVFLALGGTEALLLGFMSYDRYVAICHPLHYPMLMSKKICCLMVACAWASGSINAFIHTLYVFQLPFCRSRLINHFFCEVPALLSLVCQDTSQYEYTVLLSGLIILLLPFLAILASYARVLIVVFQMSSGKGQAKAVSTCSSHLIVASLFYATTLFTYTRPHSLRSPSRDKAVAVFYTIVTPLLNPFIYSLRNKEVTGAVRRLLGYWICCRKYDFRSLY
# Procedure, shortened: as §1
# OR2AP1 (Homo sapiens) = target: T6, OR2AP1 (Homo sapiens) (UniProt Q8NGE2)
# T6 sequence (whole entry): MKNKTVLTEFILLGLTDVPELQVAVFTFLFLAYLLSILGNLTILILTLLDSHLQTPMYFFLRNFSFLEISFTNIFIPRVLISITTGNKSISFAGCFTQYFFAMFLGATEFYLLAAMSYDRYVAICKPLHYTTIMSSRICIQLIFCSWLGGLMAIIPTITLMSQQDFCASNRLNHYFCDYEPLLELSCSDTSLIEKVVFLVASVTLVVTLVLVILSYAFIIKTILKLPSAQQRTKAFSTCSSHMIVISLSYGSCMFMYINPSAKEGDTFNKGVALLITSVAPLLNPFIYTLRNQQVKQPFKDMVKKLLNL
# Procedure, shortened: as §1
# OR2AT4 (Homo sapiens) = target: T7, OR2AT4 (Homo sapiens) (UniProt A6NND4)
# T7 sequence (whole entry): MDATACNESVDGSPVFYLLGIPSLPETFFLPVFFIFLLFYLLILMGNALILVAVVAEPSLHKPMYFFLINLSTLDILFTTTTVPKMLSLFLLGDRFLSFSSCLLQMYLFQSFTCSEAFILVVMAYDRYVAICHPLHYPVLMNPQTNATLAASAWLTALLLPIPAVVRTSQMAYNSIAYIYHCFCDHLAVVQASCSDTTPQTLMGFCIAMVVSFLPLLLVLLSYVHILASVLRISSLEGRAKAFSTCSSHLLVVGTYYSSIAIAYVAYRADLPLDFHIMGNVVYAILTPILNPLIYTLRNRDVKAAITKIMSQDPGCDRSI
# Procedure, shortened: as §1
# OR2B11 (Homo sapiens) = target: T8, OR2B11 (Homo sapiens) (UniProt Q5JQS5)
# T8 sequence (whole entry): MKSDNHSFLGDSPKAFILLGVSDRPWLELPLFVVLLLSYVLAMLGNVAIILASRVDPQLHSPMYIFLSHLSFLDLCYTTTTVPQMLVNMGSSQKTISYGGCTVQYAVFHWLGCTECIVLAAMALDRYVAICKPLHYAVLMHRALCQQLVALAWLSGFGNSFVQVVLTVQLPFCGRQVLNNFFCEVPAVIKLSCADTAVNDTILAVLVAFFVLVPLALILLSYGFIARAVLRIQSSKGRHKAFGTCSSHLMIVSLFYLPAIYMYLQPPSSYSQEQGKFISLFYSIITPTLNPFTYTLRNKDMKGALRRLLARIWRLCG
# Procedure, shortened: as §1
# OR2B2 (Homo sapiens) = target: T9, OR2B2 (Homo sapiens) (UniProt Q9GZK3)
# T9 sequence (whole entry): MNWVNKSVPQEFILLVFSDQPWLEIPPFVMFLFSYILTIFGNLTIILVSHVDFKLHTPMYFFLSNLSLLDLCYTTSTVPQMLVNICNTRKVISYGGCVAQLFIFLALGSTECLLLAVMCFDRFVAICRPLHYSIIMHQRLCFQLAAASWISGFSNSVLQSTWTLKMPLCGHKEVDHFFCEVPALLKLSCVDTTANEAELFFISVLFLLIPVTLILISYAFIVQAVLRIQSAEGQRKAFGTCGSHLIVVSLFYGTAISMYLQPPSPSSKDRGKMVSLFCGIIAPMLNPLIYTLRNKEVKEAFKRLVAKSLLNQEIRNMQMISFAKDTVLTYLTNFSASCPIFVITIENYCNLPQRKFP
# Procedure, shortened: as §1
# OR2B3 (Homo sapiens) = target: T10, OR2B3 (Homo sapiens) (UniProt O76000)
# T10 sequence (whole entry): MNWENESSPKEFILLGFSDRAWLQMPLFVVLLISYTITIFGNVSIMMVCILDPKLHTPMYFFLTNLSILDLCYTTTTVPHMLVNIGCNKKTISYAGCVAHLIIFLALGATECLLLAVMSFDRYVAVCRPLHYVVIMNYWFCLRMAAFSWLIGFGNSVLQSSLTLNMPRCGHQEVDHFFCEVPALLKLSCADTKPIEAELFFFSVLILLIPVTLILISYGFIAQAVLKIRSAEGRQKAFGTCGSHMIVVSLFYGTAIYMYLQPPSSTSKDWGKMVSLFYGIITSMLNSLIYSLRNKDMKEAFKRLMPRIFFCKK
# Procedure, shortened: as §1
# OR2B6 (Homo sapiens) = target: T11, OR2B6 (Homo sapiens) (UniProt P58173)
# T11 sequence (whole entry): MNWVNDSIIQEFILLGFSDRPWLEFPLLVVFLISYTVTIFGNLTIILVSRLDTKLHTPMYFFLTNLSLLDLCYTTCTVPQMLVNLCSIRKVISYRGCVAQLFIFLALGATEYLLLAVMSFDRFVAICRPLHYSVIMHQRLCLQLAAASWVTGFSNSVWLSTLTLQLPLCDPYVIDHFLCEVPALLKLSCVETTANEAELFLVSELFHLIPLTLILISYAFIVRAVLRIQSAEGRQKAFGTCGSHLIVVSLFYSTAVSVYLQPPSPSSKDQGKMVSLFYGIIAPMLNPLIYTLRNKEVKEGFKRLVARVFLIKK
# Procedure, shortened: as §1
# OR2C1 (Homo sapiens) = target: T12, OR2C1 (Homo sapiens) (UniProt O95371)
# T12 sequence (whole entry): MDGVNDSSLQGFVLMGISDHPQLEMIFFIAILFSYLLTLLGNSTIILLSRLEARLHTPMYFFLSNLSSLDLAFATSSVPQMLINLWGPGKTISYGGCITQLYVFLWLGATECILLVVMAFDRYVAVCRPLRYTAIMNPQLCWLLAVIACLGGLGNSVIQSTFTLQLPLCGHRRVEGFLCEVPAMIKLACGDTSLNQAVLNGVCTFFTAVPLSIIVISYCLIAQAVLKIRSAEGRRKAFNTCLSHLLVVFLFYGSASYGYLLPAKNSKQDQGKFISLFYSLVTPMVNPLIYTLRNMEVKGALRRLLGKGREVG
# Procedure, shortened: as §1
# OR2BB [1] = system: T13, OR2BB
# T13 sequence (whole entry): T8 sequence (whole entry) with V198M, T293I, D300G
# Procedure, shortened: as §1
# OR2BB [2] = system: T14, OR2BB; remark: listed apart in the source
# T14 sequence (whole entry): T8 sequence (whole entry) with V198M
# Procedure, shortened: as §1
# OR2C1 = system: T15, OR2C1
# T15 sequence (whole entry): T12 sequence (whole entry) with C149W
# Procedure, shortened: as §1
# 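Further: active if original authors judged signal statistically different from baseline.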
compound,measurement,setting,value
CCCCC(S)C(C)CO (centres undefined),odorant receptor agonist call,OR2AE1 (Homo sapiens),inactive
same,odorant receptor agonist call,OR2AG1 (Homo sapiens),inactive
same,odorant receptor agonist call,OR2AG2 (Homo sapiens),inactive
same,odorant receptor agonist call,OR2AJ1 (Homo sapiens),inactive
same,odorant receptor agonist call,OR2AK2 (Homo sapiens),inactive
same,odorant receptor agonist call,OR2AP1 (Homo sapiens),inactive
same,odorant receptor agonist call,OR2AT4 (Homo sapiens),inactive
same,odorant receptor agonist call,OR2B11 (Homo sapiens),inactive
same,odorant receptor agonist call,OR2B2 (Homo sapiens),inactive
same,odorant receptor agonist call,OR2B3 (Homo sapiens),inactive
same,odorant receptor agonist call,OR2B6 (Homo sapiens),inactive
same,odorant receptor agonist call,OR2C1 (Homo sapiens),inactive
CC(CO)CS (centres undefined),odorant receptor agonist call,OR2AE1 (Homo sapiens),inactive
same,odorant receptor agonist call,OR2AG1 (Homo sapiens),inactive
same,odorant receptor agonist call,OR2AG2 (Homo sapiens),inactive
same,odorant receptor agonist call,OR2AJ1 (Homo sapiens),inactive
same,odorant receptor agonist call,OR2AK2 (Homo sapiens),inactive
same,odorant receptor agonist call,OR2AP1 (Homo sapiens),inactive
same,odorant receptor agonist call,OR2AT4 (Homo sapiens),inactive
same,odorant receptor agonist call,OR2B11 (Homo sapiens),inactive
same,odorant receptor agonist call,OR2B2 (Homo sapiens),inactive
same,odorant receptor agonist call,OR2B3 (Homo sapiens),inactive
same,odorant receptor agonist call,OR2B6 (Homo sapiens),inactive
same,odorant receptor agonist call,OR2C1 (Homo sapiens),inactive
CCCC(C)C1OCC(C)(CCC)CO1 (centres undefined),odorant receptor agonist call,OR2AG1 (Homo sapiens),inactive
c1coc(CSSCc2ccco2)c1,odorant receptor agonist call,OR2B11 (Homo sapiens),active
same,odorant receptor agonist call,OR2BB [1],active
same,odorant receptor agonist call,OR2BB [2],active
same,odorant receptor agonist call,OR2C1,inactive
